NF-kB expr up: compounds increasing NF-kB expression in human neuronal cells; AID 1239; hit rate 1.6% among 190,000; NF-kB reporter expression; active compounds read high; fold change at 12.5 µM; in the data active = fold change above about 3.3
STAT1 activator: increases IFN-gamma driven STAT1 reporter signal. hit rate 2.6% among 200,000. NIH 3T3 STAT1-luciferase reporter, luminescence; 100% = IFN-gamma alone, no compound. activation (% of control), % at 5.5 µM. AID 932;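 active = activation above the screen-wide mean activation plus 3 SD, cut at about 130% in these data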;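 also: raw ratio to IFN-gamma control signal so 100% means no change and 0% no light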
APP 5'UTR act: APP 5'UTR luciferase reporter activation. SH-SY5Y APP 5'UTR luciferase reporter, luminescence; zero percent = DMSO vehicle wells. activation, % at 2 µM. hit rate 1% among 190,000;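 active = activation above a set limit, based on mean plus 3 SD of controls, cut at about 140% in these data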
STAT3 act: increases IL-6 driven STAT3 reporter signal; hit rate 0.91% among 190,000; U3A cells, IL-6 STAT3-luciferase reporter, luminescence; 100% = signal with IL-6 EC80 alone; activation (% of control), % at 5.6 µM; AID 871;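 active = activation above the screen-wide mean of compound activation plus 3 SD, cut at about 130% in these data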;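 also: 0% = background luminescence of wells with medium and substrate only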
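Material: human STAT1-deficient U3A cells with stable STAT3-luciferase reporter / Probe or stimulus: IL-6 stimulus at 33 ng/mL final / Schedule: 1 h compound pre-exposure, 6 h IL-6 stimulation, 37 °C / Technique: luminescence / Read-out basis: percent of IL-6-only median luminescence / Control set: IL-6-only high control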
STAT1 blocker: reduces IFN-gamma driven STAT1 reporter signal | NIH 3T3 STAT1-luciferase reporter, luminescence | inhibition, % at 5.5 µM | hit rate 0.35% among 200,000;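 active = inhibition above a set limit, the mean inhibition across all tested compounds plus 3 SD, cut at about 34% in these data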;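 also: 0% = IFN-gamma with DMSO and 100% = IFN-gamma with 300 µM nifuroxazide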
STAT3 inh-1: inhibitors of IL-6 induced STAT3 signaling | U3A cells, IL-6 STAT3-luciferase reporter, luminescence; host cell line lacks STAT1 | inhibition, % at 5.5 µM | hit rate 0.89% among 190,000 | AID 862;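 active = inhibition above the mean inhibition across all screened compounds plus 3 SD, cut at about 44% in these data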;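 also: 0% = DMSO only wells and 100% = 100 µM nifuroxazide control wells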
STAT3 inh-2: confirmation of STAT3 signaling inhibitors; shares compounds with STAT3 inh-1; U3A cells, IL-6 STAT3 luciferase reporter, luminescence; cell line lacks STAT1; inhibition, % at 5.7 µM; hit rate 45% among 1,200;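 active = inhibition above the hit cutoff computed for the primary STAT3 screen, cut at about 44% in these data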;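 also: 0% = IL-6 plus DMSO and 100% = IL-6 plus nifuroxazide control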
NFkB inh STAT3ct: counter-screen for STAT3 inhibitors: NF-kappaB inhibition; shares compounds with STAT3 inh-1; HEK293T NF-kB luciferase reporter, TNF-alpha induced; inhibition, % at 5.7 µM; hit rate 36% among 1,200; AID 1308;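 active = inhibition above the mean of solvent-only control wells plus 3 SD, cutoff set per campaign, cut at about 13% in these data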;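 also: 0% = TNF-alpha with DMSO and 100% = TNF-alpha with MG high control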
STAT1 inh 2: counter-screen for STAT3 inhibitors: STAT1 inhibition. NIH 3T3 STAT1-luciferase reporter, IFN-gamma induced, luminescence. inhibition, % at 5.7 µM. hit rate 27% among 1,200. shares compounds with STAT3 inh-1. AID 1317;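 active = inhibition above the mean plus 3 SD of solvent-only control wells, limit set per screening run, cut at about 16% in these data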;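 also: 0% = DMSO with IFN-gamma and 100% = nifuroxazide control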
Starred values were filed as active, the others as inactive. In the library only some 5.1% were active in any assay of this set; here they are far more common.

For CCc1nnc(NC(=O)c2ccc(OC)cc2)s1 the results were NF-kB expr up 4*, STAT1 activator 89, APP 5'UTR act 129, STAT3 act 54, STAT1 blocker 10, STAT3 inh-1 57*, STAT3 inh-2 32, NFkB inh STAT3ct -16 and STAT1 inh 2 -56.
Screening Clc1ccc(-c2nnc(-c3ccccc3)o2)c(Cl)c1 returned NF-kB expr up 5*, STAT1 activator 104, APP 5'UTR act 119, STAT3 act 56, STAT1 blocker -4, STAT3 inh-1 59*, STAT3 inh-2 34, NFkB inh STAT3ct -5 and STAT1 inh 2 -77.
C=CCN=C1NN=C(c2cc(C)n(CC=C)c2C)CS1 was read as NF-kB expr up 0.25, STAT1 activator 78, APP 5'UTR act 58, STAT3 act 38, STAT1 blocker 25, STAT3 inh-1 74*, STAT3 inh-2 50*, NFkB inh STAT3ct 26* and STAT1 inh 2 2.
O=S(=O)(NCc1ccncc1)c1ccc(Br)s1 was read as NF-kB expr up 1.4, STAT1 activator 72, APP 5'UTR act -28, STAT3 act 34, STAT1 blocker 31, STAT3 inh-1 83*, STAT3 inh-2 80*, NFkB inh STAT3ct 27* and STAT1 inh 2 27*.
COc1ccc(NC(=S)Nc2ncccc2C)c(OC)c1 was read as NF-kB expr up 1.7, STAT1 activator 123, APP 5'UTR act 58, STAT3 act 66, STAT1 blocker -26, STAT3 inh-1 47*, STAT3 inh-2 40, NFkB inh STAT3ct -17 and STAT1 inh 2 -42.
For Nc1nc(Nc2ccccc2)nc2ccccc12 the results were NF-kB expr up 5.5*, STAT1 activator 105, APP 5'UTR act 155*, STAT3 act 57, STAT1 blocker -6, STAT3 inh-1 57*, STAT3 inh-2 14, NFkB inh STAT3ct -23 and STAT1 inh 2 -92.
Screening O=C(CCCSc1nc2ccccc2[nH]1)NC1=NCCS1 returned NF-kB expr up 1.2, STAT1 activator 94, APP 5'UTR act -13, STAT3 act 101, STAT1 blocker 7 and STAT3 inh-1 3.
Screening Cc1ccc(-c2nnn(CC(=O)N(c3ccccc3)C(C(=O)NCC3CCCO3)c3ccc(Cl)cc3)n2)cc1 (stereo not drawn) returned NF-kB expr up 1.2, STAT1 activator 101, APP 5'UTR act -16, STAT3 act 93, STAT1 blocker -2 and STAT3 inh-1 15.
`CCC(COC)NC(=O)CCc1nnc(Cc2cccc(C(F)(F)F)c2)o1` (stereo not drawn) gave NF-kB expr up 1.9, STAT1 activator 114, APP 5'UTR act 22, STAT3 act 95, STAT1 blocker -17 and STAT3 inh-1 10.
`C=CCn1c(SCC(=O)Nc2ccc3c(c2)OCO3)nnc1-c1ccccc1` gave NF-kB expr up 1.6, STAT1 activator 93, APP 5'UTR act 4, STAT3 act 94, STAT1 blocker 8 and STAT3 inh-1 11.
`Cc1nnc(NC(=O)c2sc3ccccc3c2Cl)s1` gave NF-kB expr up 3.3*, STAT1 activator 78, APP 5'UTR act 65, STAT3 act 45, STAT1 blocker 24, STAT3 inh-1 66*, STAT3 inh-2 45*, NFkB inh STAT3ct 13* and STAT1 inh 2 19*.
Cc1ccc2nc(-c3ccc(NC(=O)COC(=O)c4ccco4)cc3)sc2c1 was read as NF-kB expr up 4.3*, STAT1 activator 141*, APP 5'UTR act 148*, STAT3 act 56, STAT1 blocker -45, STAT3 inh-1 50*, STAT3 inh-2 28, NFkB inh STAT3ct -20 and STAT1 inh 2 -64.
Screening Cc1cc(Cl)ccc1Nc1ncccc1C(N)=O returned NF-kB expr up 2.1, STAT1 activator 130*, APP 5'UTR act 41, STAT3 act 105, STAT1 blocker -34 and STAT3 inh-1 -3.
`COc1cc(NC(=O)c2ccc([N+](=O)[O-])o2)ccc1NC(=O)c1cccs1` gave NF-kB expr up 1.4, STAT1 activator 112, APP 5'UTR act -35, STAT3 act 68, STAT1 blocker -14, STAT3 inh-1 44*, STAT3 inh-2 28, NFkB inh STAT3ct 5 and STAT1 inh 2 -14.
For Fc1cccc(/C=N/Nc2ccc3ccccc3n2)c1 the results were NF-kB expr up 1.2, STAT1 activator 68, APP 5'UTR act 225*, STAT3 act 52, STAT1 blocker 34, STAT3 inh-1 60*, STAT3 inh-2 17, NFkB inh STAT3ct -4 and STAT1 inh 2 -82.
For CCn1c(-c2ccc(C(C)(C)C)cc2)n[nH]c1=S the results were NF-kB expr up 0.91, STAT1 activator 94, APP 5'UTR act 18, STAT3 act 85, STAT1 blocker 7 and STAT3 inh-1 22.
`Cc1cc(=O)[nH]c(SCCCOc2ccc3c(c2)CCC3)n1` gave NF-kB expr up 1.4, STAT1 activator 102, APP 5'UTR act 10, STAT3 act 98, STAT1 blocker -2 and STAT3 inh-1 8.
Screening O=C(NCC1CCCO1)c1cc2ccccc2oc1=O (stereo not drawn) returned NF-kB expr up 1.1, STAT1 activator 95, APP 5'UTR act -1, STAT3 act 99, STAT1 blocker 3 and STAT3 inh-1 3.
For COc1ccc(C(=O)C[N+]2(C)CCOCC2)cc1 the results were NF-kB expr up 0.96, STAT1 activator 99, APP 5'UTR act -19, STAT3 act 103, STAT1 blocker -1 and STAT3 inh-1 -4.
For N/C(=N\OC(=O)c1ccc(Cl)c(Cl)c1)c1cccnc1 the results were NF-kB expr up 4*, STAT1 activator 118, APP 5'UTR act 1, STAT3 act 96, STAT1 blocker -20 and STAT3 inh-1 5.
For Cc1cc(N2CCN(c3nc4ccccc4s3)CC2)n2ncnc2n1 the results were NF-kB expr up 0.5, STAT1 activator 75, APP 5'UTR act -12, STAT3 act 35, STAT1 blocker 28, STAT3 inh-1 83*, STAT3 inh-2 73*, NFkB inh STAT3ct 25* and STAT1 inh 2 30*.
`Cc1cccc(NC(=S)N(Cc2ccco2)C(C)c2cccs2)c1` (stereo not drawn) gave NF-kB expr up 0.77, STAT1 activator 95, APP 5'UTR act 15, STAT3 act 98, STAT1 blocker 4 and STAT3 inh-1 14.

Screening data as filed in PubChem.
